Experiments:
Assay type in all cases: protein-complex assay
[1] = target: CDK9/cyclin T1 (Homo sapiens) (UniProt O60563+P50750); test: Inhibition of CDK9/CycT1 (unknown origin) using TAMRA-Rbtide and ATP as substrate at 1 uM after 1 hr
[2] = target: CDK9/cyclin T1 (Homo sapiens, UniProt P50750); test: Inhibition of CDK9/CycT1 (unknown origin) using TAMRA-Rbtide and ATP as substrate after 1 hr
[3] = target: Cyclin-dependent kinase 4/cyclin D1 (Homo sapiens) (UniProt P11802+P24385); test: Inhibition of CDK4/CycD1 (unknown origin) using FAM labeled peptide as substrate at 1 uM by IMAP FAM FP assay
Procedure, shortened: (§1)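 Run by contract partners as an IMAP fluorescence polarization assay. […] Enzyme amount was set to give 50% substrate turnover. Compounds were added in DMSO, IMAP binding solution added after the kinase step, then FP read.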

[4] = target: Cyclin-dependent kinase 2/cyclin E1 (Homo sapiens) (UniProt P24864+P24941); test: Inhibition of CDK2/CycE (unknown origin) using FAM labeled peptide as substrate at 1 uM by IMAP FAM FP assay; procedure, shortened: as §1

Chain of CDK9/cyclin T1 (O60563 whole entry): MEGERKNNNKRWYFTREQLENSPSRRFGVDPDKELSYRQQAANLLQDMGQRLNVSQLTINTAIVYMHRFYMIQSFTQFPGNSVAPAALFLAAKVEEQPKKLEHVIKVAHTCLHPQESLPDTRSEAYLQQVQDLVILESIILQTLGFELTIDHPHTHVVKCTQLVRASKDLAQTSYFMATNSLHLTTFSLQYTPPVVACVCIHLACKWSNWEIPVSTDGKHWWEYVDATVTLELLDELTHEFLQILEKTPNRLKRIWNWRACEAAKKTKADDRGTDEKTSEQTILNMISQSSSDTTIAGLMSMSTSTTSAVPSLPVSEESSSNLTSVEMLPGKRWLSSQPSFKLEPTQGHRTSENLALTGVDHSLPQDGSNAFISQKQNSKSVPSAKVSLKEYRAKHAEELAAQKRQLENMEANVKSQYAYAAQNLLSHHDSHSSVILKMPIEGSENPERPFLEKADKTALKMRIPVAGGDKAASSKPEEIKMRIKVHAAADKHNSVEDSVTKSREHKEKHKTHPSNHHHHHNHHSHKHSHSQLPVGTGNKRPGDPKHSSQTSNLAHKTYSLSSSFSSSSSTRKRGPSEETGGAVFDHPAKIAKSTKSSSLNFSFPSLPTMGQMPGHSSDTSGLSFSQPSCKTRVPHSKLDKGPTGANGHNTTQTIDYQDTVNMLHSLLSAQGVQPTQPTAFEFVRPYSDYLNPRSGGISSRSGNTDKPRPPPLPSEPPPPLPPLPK
Chain of CDK9/cyclin T1 (P50750 whole entry): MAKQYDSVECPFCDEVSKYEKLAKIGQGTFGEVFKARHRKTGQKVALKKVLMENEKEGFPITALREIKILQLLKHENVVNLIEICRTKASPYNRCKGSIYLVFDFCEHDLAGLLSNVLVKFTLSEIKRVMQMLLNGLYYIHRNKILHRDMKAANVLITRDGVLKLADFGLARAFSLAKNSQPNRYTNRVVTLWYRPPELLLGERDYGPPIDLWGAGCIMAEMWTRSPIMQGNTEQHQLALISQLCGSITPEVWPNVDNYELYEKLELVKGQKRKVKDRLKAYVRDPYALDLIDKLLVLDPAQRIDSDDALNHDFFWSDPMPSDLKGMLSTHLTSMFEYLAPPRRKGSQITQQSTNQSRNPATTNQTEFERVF

- inhibition [1]: 96%
- IC50 [2]: 327 nM
- inhibition [3]: 22%
- inhibition [4]: 18%
Compound: CCOP(=O)(CC)Cc1cccc(Nc2cc(-c3cccc(N)c3)ncn2)c1 (centres undefined)

From ChEMBL document CHEMBL3259517, “Synthesis and evaluation of phosphorus containing, specific CDK9/CycT1 inhibitors” (J Med Chem, 2014)
